pIC50: −log10 of the molar value.
Columns and labels:
[1] = biological target: Kappa-type opioid receptor (Cavia porcellus, UniProt P41144); test: Displacement of 0.5 nM [3H]bremazocine from guinea pig brain membrane opioid receptor kappa with 100 nM DAGO and 100 nM DPDPE
In short: (§1)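 Crude guinea pig brain membrane homogenate. Compounds as free amine in 50% acetic acid, serially diluted in water; nine concentrations in competition with radioligand ([3H]DAGO for μ; [3H]bremazocine plus unlabeled DAGO and DPDPE for κ). Incubated in 50 mM Tris-HCl pH 7.4, 25 °C, 1 h. Then GF/B filtration, two cold buffer rinses, scintillation counting. IC50 by log-probit analysis.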

[2] = biological target: Opioid receptors; mu/kappa/delta; test: Inhibition of 0.5 nM [3H]bremazocine binding to guinea pig brain membrane opioid receptors; design: species or system Cavia porcellus
Mu-type opioid receptor = Mu-type opioid receptor (Cavia porcellus, UniProt P97266); test: inhibition of 1.0 nM [3H]- DAGO binding to guinea pig brain membrane opioid receptor mu; in short: as §1
[3] = biological target: T1, Opioid receptors; mu/kappa/delta (Homo sapiens) (UniProt P41145+P41143+P35372); test: Compound was evaluated for the percent recovery of 0.5 nM of [3H]- bremazocine binding to total opioid receptor in guinea pig brain membranes at 50 (nM) concentration protection by 1 uM Naloxone.; type: cell membranes; settings: Cavia porcellus, Membrane, target entry is the homologue from another species
In short: (§2)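 Membranes were then washed (4-fold dilution, 20000g for 15 min, 37 °C for 15 min in 3 volumes, recentrifuged) and assayed with the named radioligand by filtration binding. Reported as percent recovery.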

[4] = biological target: Mu-type opioid receptor (Cavia porcellus) (UniProt P97266); test: Compound was evaluated for the percent recovery of 1.0 nM of [3H]- DAGO binding to opioid receptor mu in un washed guinea pig brain membranes at 10 (nM) concentration; settings: Membrane
[5] = biological target: Mu-type opioid receptor (Cavia porcellus) (UniProt P97266); test: Compound was evaluated for the percent recovery of 1.0 nM of [3H]- DAGO binding to opioid receptor mu in guinea pig brain membranes at 10 (nM) concentration protection by 1 uM Naloxone.; type: cell membranes; settings: Membrane; in short: as §2
[6] = biological target: T1, Opioid receptors; mu/kappa/delta (Homo sapiens); test: Compound was evaluated for the percent recovery of 0.5 nM of [3H]- bremazocine binding to total opioid receptor in washed guinea pig brain membranes at 50 (nM) concentration of the compound; type: cell membranes; settings: Cavia porcellus, Membrane, target entry is the homologue from another species
In short: (§3)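 Guinea pig brain membranes were exposed to ligand for 1 h at 25 °C. Washing: 4-fold dilution with buffer, 20000g for 15 min, pellet resuspended in 3 volumes of buffer, 37 °C for 15 min, recentrifuged, resuspended in the original volume. Rebinding with the named radioligand in Tris-HCl pH 7.4, 25 °C, 1 h, filtration, scintillation. Reported as percent recovery.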

[7] = biological target: T1, Opioid receptors; mu/kappa/delta (Homo sapiens); test: Compound was evaluated for the percent recovery of 0.5 nM of [3H]- bremazocine binding to total opioid receptor in unwashed guinea pig brain membranes at 50 (nM) concentration of the compound; type: cell membranes; settings: Cavia porcellus, Membrane, target entry is the homologue from another species
[8] = biological target: Mu-type opioid receptor (Cavia porcellus) (UniProt P97266); test: Compound was evaluated for the percent recovery of 1.0 nM of [3H]- DAGO binding to opioid receptor mu in washed guinea pig brain membranes at 10 (nM) concentration; type: cell membranes; settings: Membrane; in short: as §3
[9] = biological target: Delta-type opioid receptor (Homo sapiens) (UniProt P41143); test: Compound was evaluated for the percent recovery of 1.0 nM of [3H]- DPDPE binding to Opioid receptor delta 1 in guinea pig brain membranes at 22(nM) concentration protection by 1 uM Naloxone.; type: cell membranes; settings: Cavia porcellus, Membrane, target entry is the homologue from another species; in short: as §2
[10] = biological target: Delta-type opioid receptor (Homo sapiens) (UniProt P41143); test: Compound was evaluated for the percent recovery of 1.0 nM of [3H]- DPDPE binding to Opioid receptor delta 1 in guinea pig brain membranes at 17(nM) concentration protection by 1 uM Naloxone.; type: cell membranes; settings: Cavia porcellus, Membrane, target entry is the homologue from another species; in short: as §2
[11] = biological target: Mu-type opioid receptor (Cavia porcellus) (UniProt P97266); test: Compound was evaluated for the percent recovery of 1.0 nM of [3H]- DAGO binding to opioid receptor mu in un washed guinea pig brain membranes at 10(nM) concentration; settings: Membrane
[12] = biological target: T1, Opioid receptors; mu/kappa/delta (Homo sapiens); test: Compound was evaluated for the percent recovery of 0.5 nM of [3H]- bremazocine binding to of total opioid receptor in washed guinea pig brain membranes at 50 (nM) concentration of the compound; type: cell membranes; settings: Cavia porcellus, Membrane, target entry is the homologue from another species; in short: as §3
[13] = biological target: T1, Opioid receptors; mu/kappa/delta (Homo sapiens); test: Compound was evaluated for the percent recovery of 0.5 nM of [3H]- bremazocine binding to of total opioid receptor in unwashed guinea pig brain membranes at 50(nM) concentration of the compound; type: cell membranes; settings: Cavia porcellus, Membrane, target entry is the homologue from another species
[14] = biological target: Mu-type opioid receptor (Cavia porcellus) (UniProt P97266); test: Compound was evaluated for the percent recovery of 1.0 nM of [3H]- DAGO binding to opioid receptor mu in washed guinea pig brain membranes at 10(nM) concentration; type: cell membranes; settings: Membrane; in short: as §3

Kappa-type opioid receptor, sequence (P41144 whole entry): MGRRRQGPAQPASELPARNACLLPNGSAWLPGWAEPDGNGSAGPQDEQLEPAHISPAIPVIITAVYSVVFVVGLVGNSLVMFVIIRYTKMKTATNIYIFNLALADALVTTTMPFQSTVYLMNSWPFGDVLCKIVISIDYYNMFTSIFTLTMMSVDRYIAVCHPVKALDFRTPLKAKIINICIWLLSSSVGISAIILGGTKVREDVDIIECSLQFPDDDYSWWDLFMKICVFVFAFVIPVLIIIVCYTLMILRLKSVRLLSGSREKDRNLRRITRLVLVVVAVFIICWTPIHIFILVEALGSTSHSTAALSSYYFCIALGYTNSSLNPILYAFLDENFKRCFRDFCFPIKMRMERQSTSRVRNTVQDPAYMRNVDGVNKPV
T1 sequence (P35372 whole entry, looked up): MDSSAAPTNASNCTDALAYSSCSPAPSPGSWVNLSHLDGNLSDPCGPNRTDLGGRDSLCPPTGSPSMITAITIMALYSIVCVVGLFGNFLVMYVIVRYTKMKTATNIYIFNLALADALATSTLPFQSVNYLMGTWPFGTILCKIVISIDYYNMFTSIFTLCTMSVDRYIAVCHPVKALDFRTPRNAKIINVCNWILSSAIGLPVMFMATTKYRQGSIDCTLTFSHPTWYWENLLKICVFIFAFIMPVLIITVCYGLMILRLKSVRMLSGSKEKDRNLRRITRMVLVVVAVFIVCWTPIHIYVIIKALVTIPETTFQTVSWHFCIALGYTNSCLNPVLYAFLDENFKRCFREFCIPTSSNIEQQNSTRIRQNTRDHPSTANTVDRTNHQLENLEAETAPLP
T1 sequence (P41143 whole entry, looked up): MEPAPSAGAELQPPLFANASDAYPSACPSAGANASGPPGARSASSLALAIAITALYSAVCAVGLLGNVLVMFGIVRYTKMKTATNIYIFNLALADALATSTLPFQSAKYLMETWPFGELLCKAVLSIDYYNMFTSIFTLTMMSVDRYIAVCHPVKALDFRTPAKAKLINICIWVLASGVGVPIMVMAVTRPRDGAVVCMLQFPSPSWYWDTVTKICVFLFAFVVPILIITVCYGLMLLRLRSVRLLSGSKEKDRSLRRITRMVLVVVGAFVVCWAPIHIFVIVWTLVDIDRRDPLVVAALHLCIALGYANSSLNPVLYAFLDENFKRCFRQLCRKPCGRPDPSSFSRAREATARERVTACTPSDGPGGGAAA
T1 sequence (P41145 whole entry, looked up): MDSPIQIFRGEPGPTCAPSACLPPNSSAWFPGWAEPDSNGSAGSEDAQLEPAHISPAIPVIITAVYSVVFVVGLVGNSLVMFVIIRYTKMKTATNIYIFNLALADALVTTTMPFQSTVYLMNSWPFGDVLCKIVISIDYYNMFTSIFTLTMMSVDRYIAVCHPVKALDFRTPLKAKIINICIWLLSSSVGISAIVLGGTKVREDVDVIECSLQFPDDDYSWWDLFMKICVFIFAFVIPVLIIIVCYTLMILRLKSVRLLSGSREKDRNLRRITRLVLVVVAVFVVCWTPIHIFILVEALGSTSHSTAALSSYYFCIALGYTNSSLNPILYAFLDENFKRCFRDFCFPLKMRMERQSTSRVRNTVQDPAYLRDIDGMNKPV
Mu-type opioid receptor (Cavia porcellus), sequence (P97266 whole entry): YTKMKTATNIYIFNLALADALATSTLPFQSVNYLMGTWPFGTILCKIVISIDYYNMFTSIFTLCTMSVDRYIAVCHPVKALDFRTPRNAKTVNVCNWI
Mu-type opioid receptor, sequence (P97266 whole entry): as above
Delta-type opioid receptor (Homo sapiens), sequence (P41143 whole entry): as the sequence (P41143 whole entry, looked up) above

Which results are given for `Oc1ccc2c3c1O[C@H]1[C@H](OC[C@H]4CO4)CC[C@@]4(O)[C@@H](C2)N(CC2CC2)CC[C@]314`?
pIC50 [1]: 7.77; IC50 [2]: 11 nM; pIC50 (Mu-type opioid receptor): 8.54

With `C=C1C[C@H](CO[C@@H]2CC[C@@]3(OC(C)=O)[C@H]4Cc5ccc(O)c6c5[C@@]3(CCN4CC3CC3)[C@H]2O6)OC1=O` as the compound, how does the % recovery [3] read?
The % recovery was 84.

And the % recovery [4]?
Its % recovery is 10.

What about the % recovery [5] of the same compound?
Its % recovery is 94.

And the pIC50 [1]?
Its pIC50 is 7.32.

What about the IC50 [2] of the same compound?
The IC50 was 15 nM.

And the % recovery [6]?
The % recovery was 68.

And the % recovery [7]?
Its % recovery is 27.

And the pIC50 (Mu-type opioid receptor)?
The pIC50 was 8.66.

What about the % recovery [8] of the same compound?
Its % recovery is 49.

And the % recovery [9]?
The % recovery was 86.

`C=C1C[C@@H](CO[C@@H]2CC[C@@]3(OC(C)=O)[C@H]4Cc5ccc(O)c6c5[C@@]3(CCN4CC3CC3)[C@H]2O6)OC1=O` was tested. Which % recovery [10] did it give?
The % recovery was 71.

What about the % recovery [3] of the same compound?
The % recovery was 61.

What about the % recovery [5] of the same compound?
The % recovery was 55.

What about the pIC50 [1] of the same compound?
Its pIC50 is 7.60.

And the IC50 [2]?
Its IC50 is 14 nM.

What about the % recovery [11] of the same compound?
The % recovery was 21.

What about the pIC50 (Mu-type opioid receptor) of the same compound?
The pIC50 was 8.55.

What about the % recovery [12] of the same compound?
Its % recovery is 54.

And the % recovery [13]?
The % recovery was 20.

What about the % recovery [14] of the same compound?
The % recovery was 71.

For `C=C1C[C@H](CO[C@@H]2CC[C@@]3(O)[C@H]4Cc5ccc(O)c6c5[C@@]3(CCN4CC3CC3)[C@H]2O6)OC1=O`, which % recovery [5] is on record?
Its % recovery is 88.

And the pIC50 [1]?
Its pIC50 is 7.36.

And the IC50 [2]?
Its IC50 is 19 nM.

And the pIC50 (Mu-type opioid receptor)?
Its pIC50 is 8.38.

For `Oc1ccc2c3c1O[C@H]1[C@H](OC[C@@H]4CO4)CC[C@@]4(O)[C@@H](C2)N(CC2CC2)CC[C@]314`, which % recovery [3] is on record?
Its % recovery is 88.

What about the pIC50 [1] of the same compound?
The pIC50 was 7.77.

And the IC50 [2]?
The IC50 was 12 nM.

What about the % recovery [6] of the same compound?
Its % recovery is 79.

And the % recovery [7]?
Its % recovery is 10.

What about the pIC50 (Mu-type opioid receptor) of the same compound?
The pIC50 was 8.46.

Which results are given for `C=C1C[C@@H](CO[C@@H]2CC[C@@]3(O)[C@H]4Cc5ccc(O)c6c5[C@@]3(CCN4CC3CC3)[C@H]2O6)OC1=O`?
pIC50 [1]: 7.55; IC50 [2]: 18 nM; pIC50 (Mu-type opioid receptor): 8.47

From ChEMBL document CHEMBL1126090, “Electrophilic opioid ligands. Oxygen tethered alpha-methylene-gamma-lactone, acrylate, isothiocyanate, and epoxide derivatives of 6 beta-naltrexol” (J Med Chem, 1992)
